From PubChem BioAssay
A selection: hits, their analogues and other compounds. The true share with any hit is near 1.7%.
Pemphigus Ab inh: inhibitors of pemphigus antibody binding to human desmoglein-3; P32926; DSG3-coupled beads, scFv-anti-DSG3-GFP binding, flow cytometry; active compounds read low; binding (percent of control), % at 10 µM; hit rate 0.48% among 310,000; AID 588358;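 active means binding more than 3 SD below its plate's average and above zero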;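 further: hits lower antibody fragment binding to DSG3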
Scp1 inh: blocks human Scp-1 phosphatase activity | hit rate 0.88% among 340,000 | inhibition, % at 20 µM | Recombinant Scp1, phosphopeptide, malachite green phosphate absorbance | Q9GZU7;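 active means inhibition above about 50% at 20 µM, limit read from the data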;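 further: plate controls were DMSO wells with enzyme for no effect and wells lacking enzyme for full effect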
Target sequence (Q9GZU7 76-261 limits assumed): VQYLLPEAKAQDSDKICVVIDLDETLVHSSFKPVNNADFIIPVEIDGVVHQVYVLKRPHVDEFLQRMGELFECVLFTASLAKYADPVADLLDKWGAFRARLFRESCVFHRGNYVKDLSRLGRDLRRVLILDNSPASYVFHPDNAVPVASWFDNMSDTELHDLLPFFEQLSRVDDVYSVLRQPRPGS
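Times: enzyme reaction 45 min at room temperature, colour 5 min, stabilisation 30 min. Material: SCP-1 catalytic fragment, aa 76-261. Medium: Acidic Tris acetate buffer with magnesium and detergent. Signal: colorimetric free-phosphate detection, absorbance 630 nm. Read-out basis: % inhibition of SCP-1 phosphate liberation. Reagent: Phosphorylated 17-residue peptide substrate.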
SUMO1 PPI mod: SUMO1-SIM interaction modulation; P63165; SUMO1 binding to a labelled peptide, TR-FRET, 1 h; inhibition, % at 20 µM; hit rate 0.33% among 360,000; AID 602429; in the data active means inhibition above about 37%
Target sequence (P63165 whole entry, looked up): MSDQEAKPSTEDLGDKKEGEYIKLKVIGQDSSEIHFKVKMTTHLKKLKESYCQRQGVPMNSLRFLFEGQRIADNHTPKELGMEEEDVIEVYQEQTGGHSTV
LMPTP inh: blocks human LMPTP phosphatase; hit rate 0.22% among 360,000; AID 651560; inhibition, % at 20 µM; recombinant LMPTP-A, OMFP fluorogenic substrate, fluorescence intensity;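 active means compounds that cut the enzyme signal by at least half of the control window in the single-dose screen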;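 further: plate controls were DMSO wells with enzyme plus substrate for no effect and substrate without enzyme for full effect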
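Test system – LMPTP-A phosphatase enzyme · Quantity – 0.625 nM LMPTP-A final · Reagent – OMFP substrate, 400 µM final · Dosing – one test concentration per compound, 20 µM, with 3% DMSO overall · Timing – 50 min enzyme reaction at room temperature, protected from light · Detection – fluorescence intensity · Controls – substrate-only low control, DMSO enzyme-plus-substrate high control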
STEP inh: blocks human striatal-enriched tyrosine phosphatase. recombinant STEP, OMFP fluorogenic substrate, fluorescence. inhibition, % at 20 µM. hit rate 0.25% among 360,000. AID 588621. P54829;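 active means inhibition at 20 µM, scaled per plate between control wells, above about 37%, limit read from the data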;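 further: 0% = DMSO with enzyme and substrate and 100% = substrate only without enzyme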
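Material: STEP (striatal-enriched tyrosine phosphatase) enzyme, cell-free; Compound dosing: 20 µM single dose in 1% DMSO; Technique: fluorescence read at 480 nm ex / 540 nm em; Times: reaction 20 min, ambient temperature; Medium: 50 mM Bis-Tris pH 6.0 with 2.5 mM DTT and 0.005% Tween 20; Also added: OMFP at 25 µM.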
Active calls of the source: *.

Cc1[nH]ccc(=O)c1Cc1c(Cl)cccc1Cl was read as Pemphigus Ab inh 94, Scp1 inh -6, SUMO1 PPI mod 0, LMPTP inh 78* and STEP inh -1.
For N#CCCn1cc(/C=C2\NC(=S)N(c3ccccc3)C2=O)c(-c2ccc(F)cc2)n1 the results were Pemphigus Ab inh 1.1*, Scp1 inh -6, SUMO1 PPI mod -11, LMPTP inh 1 and STEP inh -1.
COc1ccc(Nc2nc3c(C)cccn3c(=O)c2C=NCc2ccccc2)cc1 was read as Pemphigus Ab inh 70*, Scp1 inh 3, SUMO1 PPI mod -1, LMPTP inh 3 and STEP inh 1.
`CCOC(=O)CCC(NC(=O)c1cncc(O)c1)C(=O)OCC` (stereo not given) gave Scp1 inh 3, SUMO1 PPI mod 0, LMPTP inh -2 and STEP inh 1.
Screening CN1CCCN(C(=O)c2cc(-c3ccc(Cl)c(Cl)c3Cl)nc3ccccc23)CC1 returned Pemphigus Ab inh 99, Scp1 inh -6, SUMO1 PPI mod 9, LMPTP inh -2 and STEP inh -2.
For COc1ccccc1N1C(=S)N=C(Nc2c(C)cccc2C)C12CCCC2 the results were Pemphigus Ab inh 115, Scp1 inh -6, SUMO1 PPI mod 3, LMPTP inh 0 and STEP inh 4.
`COc1ccc(S(=O)(=O)N2CCN(C(=O)c3cnc(C)cn3)CC2)cc1` gave Pemphigus Ab inh 105, Scp1 inh -3, SUMO1 PPI mod 1, LMPTP inh -1 and STEP inh 2.
`COc1ccc(N(CC(=O)NN=C2CCCC2)S(=O)(=O)c2ccccc2)cc1Cl` gave Pemphigus Ab inh 83, Scp1 inh -10, SUMO1 PPI mod 2, LMPTP inh -2 and STEP inh 2.
For COc1ccc(C(=O)Nc2ccc3oc(-c4cccc(F)c4)nc3c2)cc1OC the results were Pemphigus Ab inh 52*, Scp1 inh 7, SUMO1 PPI mod -1, LMPTP inh -1 and STEP inh -2.
For COC(=O)c1ccc(C(=O)OC)c(NC(=O)Cc2cccs2)c1 the results were Pemphigus Ab inh 100, SUMO1 PPI mod 5, LMPTP inh 54* and STEP inh 10.
Screening O=C(COC(=O)CSc1ccc(Cl)cc1)Nc1ccc2[nH]c(=O)[nH]c2c1 returned Pemphigus Ab inh 99*, Scp1 inh -4, SUMO1 PPI mod 4, LMPTP inh 1 and STEP inh -5.
Cc1nc2sccn2c(=O)c1S(=O)(=O)NCCc1ccc(Cl)cc1 was read as Pemphigus Ab inh -7.6*, Scp1 inh 2, SUMO1 PPI mod 0, LMPTP inh 1 and STEP inh 0.
`O=C(NCc1ccccc1)c1ccc(C(=O)NCc2ccccc2)cc1` gave Pemphigus Ab inh 79*, Scp1 inh -10, SUMO1 PPI mod -1, LMPTP inh 0 and STEP inh 1.
CC(OC(=O)c1nc(Cl)ccc1Cl)C(=O)Nc1ccc2c(c1)OCCO2 (stereo not given) was read as Pemphigus Ab inh 104, Scp1 inh -9, SUMO1 PPI mod 1, LMPTP inh -2 and STEP inh -3.
Screening COc1ccc(-c2cc(C(=O)Nc3cc(Cl)ccc3O)no2)cc1 returned Pemphigus Ab inh 107, Scp1 inh -4, SUMO1 PPI mod -1, LMPTP inh 66* and STEP inh 14.
Nc1nccnc1C(=O)OCC(=O)Nc1ccc2[nH]c(=O)[nH]c2c1 was read as Pemphigus Ab inh 101, Scp1 inh 10, SUMO1 PPI mod 80*, LMPTP inh 3 and STEP inh 2.
Cc1cccc(NS(=O)(=O)c2ccc(C(=O)NCCCN3CCCC3=O)cc2)c1C was read as Pemphigus Ab inh 104, Scp1 inh 2, SUMO1 PPI mod 5, LMPTP inh 0 and STEP inh 3.
`Cc1cccnc1NC(=O)CCc1nnc2ccc(NCc3ccco3)nn12` gave Pemphigus Ab inh 104, Scp1 inh 22, SUMO1 PPI mod 8, LMPTP inh 0 and STEP inh 1.
For O=C(O)c1cccc(N2C(=O)/C(=C/c3ccc(SCc4ccc(Cl)cc4)o3)SC2=S)c1 the results were Pemphigus Ab inh 91, Scp1 inh 70*, SUMO1 PPI mod 70*, LMPTP inh 49 and STEP inh 16.
